Screens (PubChem)
GPR7 antagonist = human neuropeptides B/W receptor 1 antagonism. GPR7-expressing cells, fluorescence antagonist assay. 290,000 tested, 1.1% active. inhibition, % at 4.4 µM. P48145; in the data active = inhibition above about 16%, passing the limit was not always enough;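 note: cells stimulated with the agonist NPW; 0% = agonist with vehicle and 100% = vehicle without agonist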
Target sequence (P48145 whole entry, looked up): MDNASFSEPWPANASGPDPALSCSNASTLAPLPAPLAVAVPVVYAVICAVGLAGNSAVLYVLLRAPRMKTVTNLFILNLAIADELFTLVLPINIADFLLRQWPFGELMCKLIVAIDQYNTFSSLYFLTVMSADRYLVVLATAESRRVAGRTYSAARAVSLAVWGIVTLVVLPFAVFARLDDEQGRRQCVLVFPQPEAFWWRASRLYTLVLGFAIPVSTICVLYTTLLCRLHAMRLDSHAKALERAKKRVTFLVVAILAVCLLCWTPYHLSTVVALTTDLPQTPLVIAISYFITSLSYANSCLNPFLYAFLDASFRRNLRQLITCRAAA
OX1R antag-1 = OX1R (human) antagonism; O43613; OX1R-expressing cells, FRET antagonist read-out; inhibition, % at 6.6 µM; 330,000 tested, 1.8% active; AID 485270; in the data active = inhibition mostly above about 38%, no sharp cut-off; inactive = mostly below about 40%;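 note: 0% = agonist challenge alone and 100% = reference antagonist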
OX1R antag-2 = antagonists of human orexin 1 receptor | 330,000 tested, 0.43% active | CHO/OX1R cells, Fluo-8 calcium fluorescence, orexin A | inhibition, % at 5 µM | O43613;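 active = inhibition above its plate's threshold, mean inhibition of all tested compounds on the plate plus 3 SD, cut at about 37% in these data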;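 note: 0% = orexin A challenge wells and 100% = SB-334867-A antagonist wells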
zfTRPN1 agonist = agonists of zebrafish TRPN1 channel; HEK293 zebrafish TRPN1-YFP, Fluo-8 calcium fluorescence; 100% = response to 87 µM carbachol; activation, % at 3 µM; 220,000 tested, 0.18% active;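 active = activation above its plate's cutoff, the mean activation of test wells on that plate plus 3 SD, cut at about 19% in these data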;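 note: 0% = DMSO alone and 100% = 87 µM carbachol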
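Control set: carbachol 87 µM as high control, DMSO as low control; system: HEK293 stable line with zebrafish TRPN1-YFP; read-out: % activation versus carbachol response; detection: intracellular calcium fluorescence with Fluo-8; doses: single test compound dose, 3 µM nominal, 0.3% DMSO; schedule: dye 1 h 37 °C plus 30 min RT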
TRPML3 agonist = activates the human TRPML3 channel | HEK293 TRPML3-YFP, Fluo-8 calcium fluorescence; 100% = the carbachol control signal | activation, % at 3 µM | 220,000 tested, 0.29% active;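 active = activation above its plate's cutoff, the mean activation of the plate's test wells plus 3 SD, cut at about 12% in these data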;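 note: 0% = DMSO only wells and 100% = carbachol wells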
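Material: HEK293 cells stably carrying human TRPML3-YFP; compound dosing: single dose, 3 µM final nominal compound, 0.3% DMSO final; incubation: 1-h 37 °C dye load, 5-s basal, 120-s post-compound reads; technique: Fluo-8 intracellular calcium fluorescence, excitation 470-495 nm, emission 515-575 nm; read-out basis: percent activation from peak-to-basal fluorescence ratio, scaled between DMSO and carbachol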
CHO parental Ca = signal in parental CHO cells, OX1R antagonist counter-screen; parental CHO-K1, ATP-induced calcium, Fluo-8 fluorescence; inhibition, % at 5.6 µM; 330,000 tested, 0.63% active; AID 463079;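 active = inhibition above that plate's mean sample inhibition plus 3 SD, cut at about 26% in these data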;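 note: 0% = ATP-challenged DMSO wells and 100% = DMSO wells without ATP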
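Measured by: calcium-sensitive Fluo-8 fluorescence / Test system: CHO parental line / Controls: ATP-challenged DMSO wells low, unchallenged DMSO wells high / Measure: % inhibition / Compound: single nominal dose of 5.6 µM per compound / Replicates: single well per compound, no replicates / Reagent: ATP as calcium-mobilizing challenge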
Starred values were filed as active, the others as inactive; nt = no result given. In the library only some 3.2% were active in any assay of this set; here they are far more common.

SMILES | GPR7 antagonist | OX1R antag-1 | OX1R antag-2 | zfTRPN1 agonist | TRPML3 agonist | CHO parental Ca
O=C(NCC(=O)N1CCN(Cc2ccccc2)CC1)c1cc(Cl)cc([N+](=O)[O-])c1 | nt | 34* | -11 | nt | nt | -2
Cc1ccc(NC(=O)CN(C)C(=O)c2ccccc2Sc2ccccc2C#N)cc1 | nt | 55* | -19 | nt | nt | -25
COc1ccc(Br)cc1-c1nc(CCl)cs1 | -13 | 27 | -5 | -2 | 0 | 3
O=C(Nc1ccc(Oc2ccccc2)nc1)C1CCCCN1Cc1ccc(OCCO)cc1 (centres undefined) | -2 | 11 | -9 | nt | nt | -13
O=C(O)c1cccc(NC(=O)c2ccc3c(c2)C(=O)N(CC2CCCO2)C3=O)c1 (centres undefined) | 0 | 56* | -2 | 1 | 1 | 4
CCN(C(=O)COC(=O)CN(C)S(=O)(=O)c1ccc(NC(C)=O)cc1)C1CCS(=O)(=O)C1 (centres undefined) | -12 | -10 | 3 | nt | nt | 6
Cc1ccc([N+](=O)[O-])cc1-c1ccc(/C=N/NC(=O)CN2CCOCC2)o1 | -11 | 13 | -21 | 2 | 1 | -13
Cc1cccc(OCC(=O)NNc2c3ccccc3nc3ccccc23)c1 | -10 | 41* | 15 | 0 | 0 | -8
CSc1nsc(N/N=C/c2ccc3c(c2)OCO3)c1C#N | -1 | 41* | 8 | 0 | 1 | 12
COc1ccc(CCNC(=O)COC(=O)CCC(=O)c2ccc(F)cc2)cc1 | -7 | -2 | -1 | 0 | 1 | -9
CCOC(=O)/C(=C\C=C1/Sc2cc(OCC)c(OCC)cc2N1CC)C(C)=O | 11 | 9 | 91* | 74* | 46* | 69*
O=C(NCCc1cn2ccccc2n1)c1ccccc1F | -6 | 9 | -10 | 1 | 1 | -1
Cc1ccc(C)c(NC(=O)c2cc(-c3cc(C)ccc3O)n[nH]2)c1 | -1 | 26 | -20 | nt | nt | 32*
Cc1ncoc1C(=O)Nc1nccs1 | -1 | -2 | -9 | 1 | 1 | -3
COc1ccc(NC(=O)C(C)N2c3cccc4cccc(c34)S2(=O)=O)cc1 (centres undefined) | -19 | 23 | -27 | -1 | -1 | -20
CCCN1CCC(=NNc2ccc(S(=O)(=O)N3CCOCC3)cc2[N+](=O)[O-])CC1 | -9 | 71* | -9 | 0 | 0 | -19
COc1ccc(C(=S)N2CCN(c3cccc(Cl)c3)CC2)c(OC)c1 | 28* | 23 | 9 | -1 | 0 | -10
Cc1cccc(NC(=O)C2CCCN(S(=O)(=O)c3cccc4cccnc34)C2)c1 (centres undefined) | -14 | 54* | 6 | 0 | 0 | -16
CCOC(=O)CSC1=NC(=O)/C(=C\c2ccc(Cl)cc2)S1 | -9 | 72* | 5 | 7 | 4 | -5
Cc1ccc([N+](=O)[O-])cc1NC(=O)c1c(-c2ccccc2)noc1C | -17 | 15 | -18 | nt | nt | -18
O=C(NCC1COc2ccccc2O1)c1cccc(S(=O)(=O)NCc2ccccc2)c1 (centres undefined) | nt | 51* | -9 | nt | nt | -10
Cc1ccc(OCC(=O)Nc2ccc(NC(=O)c3ccccc3)c(C)c2)cc1 | -11 | nt | nt | nt | nt | nt
COc1cccc(NC(=O)CN(C)C(=O)CCCc2nc3ccccc3c(=O)[nH]2)c1 | nt | 7 | -19 | nt | nt | -12
O=C(O)c1ccc(N/N=C/C=C/c2ccccc2[N+](=O)[O-])cc1 | 19* | -2 | 9 | 2 | -1 | 9
Cc1nnsc1C(=O)N1CCCC(Nc2ccc(C(C)C)cc2)C1 (centres undefined) | -3 | 2 | -13 | nt | nt | -16
O=C(NCC1CCCO1)c1ccc([N+](=O)[O-])s1 (centres undefined) | -14 | 70* | -9 | nt | nt | 5
C/C(CCCO)=N/Nc1ccc([N+](=O)[O-])cc1[N+](=O)[O-] | 0 | 44* | 15 | 1 | 1 | 4
Cc1ccc(Nc2ncnc3c2oc2ccccc23)cc1 | -8 | 54 | -15 | -2 | -1 | -6
O=C(Cc1cccs1)N(CC1CCCO1)C1(C(=O)NC2CCCC2)CCCCC1 (centres undefined) | 37* | 10 | -28 | -2 | -1 | -24
